Reference: ChEMBL document CHEMBL1122065, “Potential organ- or tumor-imaging agents. 22. Acyl-labeled cholesterol esters” (J Med Chem, 1982)

Legend:
Settings in all cases: in vivo
Rattus norvegicus [1] = experiment: Distribution (percent dose/g of tissue) of radioactivity 24 hr after intravenous administration of [125I]-labeled compound in rat lung; format: ADME, organism-based
Method in brief: (§1)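 Radioiodinated ester given IV to adult female Sprague–Dawley rats (200–300 g), 5–50 μCi per animal, 3–5 rats per compound. Rats killed by exsanguination under ether at 24 h. Organs blotted, large ones minced, weighed samples gamma-counted in well scintillation counter (84% efficiency). Value is % administered dose per g tissue, background-corrected; mean with SEM.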

Rattus norvegicus [2] = experiment: Distribution (percent dose/g of tissue) of radioactivity 24 hr after intravenous administration of [125I]-labeled compound in rat liver; format: ADME, organism-based; method in brief: as §1
Rattus norvegicus [3] = experiment: Distribution (percent dose/g of tissue) of radioactivity 24 hr after intravenous administration of [125I]-labeled compound in rat ovary; format: ADME, organism-based, Female gonad; method in brief: as §1
Rattus norvegicus [4] = experiment: Distribution (percent dose/g of tissue) of radioactivity 24 hr after intravenous administration of [125I]-labeled compound in rat adrenal cortex; format: ADME, organism-based; method in brief: as §1
Rattus norvegicus [5] = experiment: Distribution (percent dose/g of tissue) of radioactivity 24 hr after intravenous administration of [125I]-labeled compound to rat thyroid; format: ADME, organism-based, Thyroid gland; method in brief: as §1
Rattus norvegicus [6] = experiment: Distribution (percent dose/g of tissue) of radioactivity 24 hr after intravenous administration of [125I]-labeled compound to rat spleen; format: ADME, organism-based; method in brief: as §1
Rattus norvegicus [7] = experiment: Distribution (percent dose/g of tissue) of radioactivity 24 hr after intravenous administration of [125I]-labeled compound in rat blood; format: ADME, organism-based; method in brief: as §1
Rattus norvegicus [8] = experiment: Distribution (percent dose/g of tissue) of radioactivity 24 hr after intravenous administration of [125I]-labeled compound in rat plasma; format: ADME, organism-based; method in brief: as §1
Rattus norvegicus [9] = experiment: Distribution (percent dose/g of tissue) of radioactivity 24 hr after intravenous administration of [125I]-labeled compound in rat heart; format: ADME, organism-based; method in brief: as §1
Rattus norvegicus [10] = experiment: Distribution (percent dose/g of tissue) of radioactivity 24 hr after intravenous administration of [125I]-labeled compound in rat spleen; format: ADME, organism-based; method in brief: as §1
Rattus norvegicus [11] = experiment: Distribution (percent dose/g of tissue) of radioactivity 24 hr after intravenous administration of [125I]-labeled compound in rat thyroid; format: ADME, organism-based, Thyroid gland; method in brief: as §1
Rattus norvegicus [12] = experiment: Distribution (percent dose/g of tissue) of radioactivity 24 hr after intravenous administration of [125I]-labeled compound to rat blood; format: ADME, organism-based; method in brief: as §1

| Structure (SMILES) | Activity (Rattus norvegicus [1]) | Activity (Rattus norvegicus [2]) | Activity (Rattus norvegicus [3]) | Activity (Rattus norvegicus [4]) | Activity (Rattus norvegicus [5]) | Activity (Rattus norvegicus [6]) | Activity (Rattus norvegicus [7]) | Activity (Rattus norvegicus [8]) | Activity (Rattus norvegicus [9]) | Activity (Rattus norvegicus [10]) | Activity (Rattus norvegicus [11]) | Activity (Rattus norvegicus [12]) |
| --- | --- | --- | --- | --- | --- | --- | --- | --- | --- | --- | --- | --- |
| CC(C)CCCC(C)C1CCC2C3CC=C4CC(OC(=O)c5cc(I)cc(I)c5I)CCC4(C)C3CCC12C (centres undefined) | 0.7 % dose (g of tissue)-1 | 5.11 % dose (g of tissue)-1 | 16.19 % dose (g of tissue)-1 | 9.03 % dose (g of tissue)-1 | 2.63 % dose (g of tissue)-1 | 1.68 % dose (g of tissue)-1 | 0.57 % dose (g of tissue)-1 | 1.02 % dose (g of tissue)-1 |  |  |  |  |
| CC(C)CCCC(C)C1CCC2C3CC=C4CC(OC(=O)Cc5cccc(I)c5)CCC4(C)C3CCC12C (centres undefined) | 0.27 % dose (g of tissue)-1 | 2.11 % dose (g of tissue)-1 | 5.05 % dose (g of tissue)-1 | 3.4 % dose (g of tissue)-1 |  |  | 0.14 % dose (g of tissue)-1 | 0.24 % dose (g of tissue)-1 | 0.11 % dose (g of tissue)-1 | 0.77 % dose (g of tissue)-1 | 32.62 % dose (g of tissue)-1 |  |
| CC(C)CCCC(C)C1CCC2C3CC=C4CC(OC(=O)c5ccccc5I)CCC4(C)C3CCC12C (centres undefined) | 0.94 % dose (g of tissue)-1 | 5.18 % dose (g of tissue)-1 | 13.68 % dose (g of tissue)-1 | 14.67 % dose (g of tissue)-1 |  |  | 0.44 % dose (g of tissue)-1 | 0.8 % dose (g of tissue)-1 | 0.21 % dose (g of tissue)-1 | 1.89 % dose (g of tissue)-1 | 1.96 % dose (g of tissue)-1 |  |
| CC(C)CCCC(C)C1CCC2C3CC=C4CC(OC(=O)Cc5ccc(I)cc5)CCC4(C)C3CCC12C (centres undefined) | 0.65 % dose (g of tissue)-1 | 1.25 % dose (g of tissue)-1 | 2.32 % dose (g of tissue)-1 | 3.29 % dose (g of tissue)-1 |  |  | 1.02 % dose (g of tissue)-1 | 1.88 % dose (g of tissue)-1 | 0.33 % dose (g of tissue)-1 | 0.5 % dose (g of tissue)-1 | 27.09 % dose (g of tissue)-1 |  |
| CC(C)CCCC(C)C1CCC2C3CC=C4CC(OC(=O)c5cccc(I)c5)CCC4(C)C3CCC12C (centres undefined) | 0.46 % dose (g of tissue)-1 | 5.03 % dose (g of tissue)-1 | 15.7 % dose (g of tissue)-1 | 12.76 % dose (g of tissue)-1 |  |  |  | 0.55 % dose (g of tissue)-1 | 0.16 % dose (g of tissue)-1 | 1.86 % dose (g of tissue)-1 | 7.3 % dose (g of tissue)-1 | 0.3 % dose (g of tissue)-1 |
| CC(C)CCCC(C)C1CCC2C3CC=C4CC(OC(=O)c5ccc(I)cc5)CCC4(C)C3CCC12C (centres undefined) | 0.94 % dose (g of tissue)-1 | 3.28 % dose (g of tissue)-1 | 6.21 % dose (g of tissue)-1 | 3.86 % dose (g of tissue)-1 |  |  |  | 0.36 % dose (g of tissue)-1 | 0.11 % dose (g of tissue)-1 | 1.49 % dose (g of tissue)-1 | 6.92 % dose (g of tissue)-1 | 0.2 % dose (g of tissue)-1 |
| CC(C)CCCC(C)C1CCC2C3CC=C4CC(OC(=O)CCCc5ccc(I)cc5)CCC4(C)C3CCC12C (centres undefined) | 0.4 % dose (g of tissue)-1 | 0.36 % dose (g of tissue)-1 | 3.23 % dose (g of tissue)-1 | 1.94 % dose (g of tissue)-1 |  |  | 0.87 % dose (g of tissue)-1 | 1.51 % dose (g of tissue)-1 | 0.25 % dose (g of tissue)-1 | 0.16 % dose (g of tissue)-1 | 30.09 % dose (g of tissue)-1 |  |
| CC(C)CCCC(C)C1CCC2C3CC=C4CC(OC(=O)c5cc(I)c(I)c(I)c5)CCC4(C)C3CCC12C (centres undefined) | 0.97 % dose (g of tissue)-1 | 4.8 % dose (g of tissue)-1 | 12.53 % dose (g of tissue)-1 | 7.48 % dose (g of tissue)-1 | 6.06 % dose (g of tissue)-1 | 2.98 % dose (g of tissue)-1 | 0.54 % dose (g of tissue)-1 | 1.01 % dose (g of tissue)-1 | 0.2 % dose (g of tissue)-1 |  |  |  |
| CC(C)CCCC(C)C1CCC2C3CC=C4CC(OC(=O)Cc5ccccc5I)CCC4(C)C3CCC12C (centres undefined) | 0.43 % dose (g of tissue)-1 | 3.99 % dose (g of tissue)-1 | 5.97 % dose (g of tissue)-1 | 9.19 % dose (g of tissue)-1 |  |  | 0.21 % dose (g of tissue)-1 | 0.29 % dose (g of tissue)-1 | 0.15 % dose (g of tissue)-1 | 1.31 % dose (g of tissue)-1 | 46.31 % dose (g of tissue)-1 |  |
| CC(C)CCCC(C)C1CCC2C3CC=C4CC(OC(=O)CCc5ccc(I)cc5)CCC4(C)C3CCC12C (centres undefined) | 0.5 % dose (g of tissue)-1 | 0.42 % dose (g of tissue)-1 | 1.35 % dose (g of tissue)-1 | 3.56 % dose (g of tissue)-1 |  |  | 0.13 % dose (g of tissue)-1 | 0.16 % dose (g of tissue)-1 | 0.08 % dose (g of tissue)-1 | 0.51 % dose (g of tissue)-1 | 67.52 % dose (g of tissue)-1 |  |
